Screening data from PubChem BioAssay.
Hits are enriched below; roughly 2.9% of the tested compounds scored in any of these assays.
CHO-K1 Ca PAM: nonselective activator or artifact in parental CHO-K1 calcium assay | ATP EC20, Fluo-8 calcium fluorescence; 0% at ATP EC20, 100% at ATP max | hit rate 0.02% among 360,000 | activation, % at 3 µM;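 active = activation above the run cutoff, the mean activation of all test compounds plus 3 SD, cut at about 40% in these data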;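 also: peak over basal fluorescence ratio in a 140 s read after ATP addition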
CHO parental Ca: counter-screen for OX1R antagonists: effect in parental CHO cells. parental CHO-K1, ATP-induced calcium, Fluo-8 fluorescence. inhibition, % at 5.6 µM. hit rate 0.63% among 330,000. AID 463079;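 active = inhibition above that plate's mean sample inhibition plus 3 SD, cut at about 26% in these data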;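 also: 0% = ATP-challenged DMSO wells and 100% = DMSO wells without ATP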
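Test system: untransfected parental CHO cell line. Compound: one dose, 5.6 µM nominal. Detection: intracellular calcium via Fluo-8 no-wash fluorescent dye. Measure: % inhibition. Benchmarks: ATP-challenged DMSO wells low, unchallenged DMSO wells high.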
CHO-K1 Ca antag: counter-screen for M1 antagonists: effect in parental CHO-K1 cells | inhibition, % at 3 µM | hit rate 0.6% among 360,000 | ATP-induced calcium, Fluo-8 fluorescence;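 active = inhibition above a per-plate cutoff, the plate's mean sample inhibition plus 3 SD, cut at about 24% in these data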;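 also: 0% = DMSO plus EC80 ATP and 100% = DMSO alone without ATP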
OX1R antag-1: antagonists of human orexin 1 receptor (OX1R). AID 485270. OX1R-expressing cells, FRET antagonist read-out. inhibition, % at 6.6 µM. O43613. hit rate 1.8% among 330,000; in the data active = inhibition mostly above about 38%, no sharp cut-off; inactive = mostly below about 40%;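 also: 0% = agonist challenge alone and 100% = reference antagonist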
Target sequence (O43613 whole entry, looked up): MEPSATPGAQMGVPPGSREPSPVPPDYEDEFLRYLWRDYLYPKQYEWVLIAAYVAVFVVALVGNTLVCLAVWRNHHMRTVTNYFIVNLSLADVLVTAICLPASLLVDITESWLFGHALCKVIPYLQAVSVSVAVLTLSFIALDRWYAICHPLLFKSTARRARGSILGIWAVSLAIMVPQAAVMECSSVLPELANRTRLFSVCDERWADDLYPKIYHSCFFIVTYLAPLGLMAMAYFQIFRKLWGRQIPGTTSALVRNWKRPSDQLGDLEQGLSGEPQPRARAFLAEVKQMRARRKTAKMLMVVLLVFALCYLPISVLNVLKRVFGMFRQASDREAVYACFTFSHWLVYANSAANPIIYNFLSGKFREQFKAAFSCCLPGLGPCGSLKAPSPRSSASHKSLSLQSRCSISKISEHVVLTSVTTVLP
CHO-K1 Ca ag: counter-screen for M1 agonists: effect in parental CHO-K1 cells. Fluo-8 calcium fluorescence; scaled to maximal ATP response, vehicle zero. activation, % at 3 µM. hit rate 0.48% among 360,000. AID 602248; in the data active = activation above about 15%;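 also: untransfected CHO-K1 host cells lacking M1 receptor as counterscreen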
OX1R antag-2: blocks the human orexin 1 receptor; O43613; hit rate 0.43% among 330,000; AID 434989; CHO/OX1R cells, Fluo-8 calcium fluorescence, orexin A; inhibition, % at 5 µM;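 active = inhibition above its plate's threshold, mean inhibition of all tested compounds on the plate plus 3 SD, cut at about 37% in these data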;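 also: 0% = orexin A challenge wells and 100% = SB-334867-A antagonist wells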
Starred values were filed as active, the others as inactive.

Screening CC(C)c1cc(-c2cc(C(=O)Nc3ccccc3)on2)nc(NCC2CC2)n1 returned CHO parental Ca -9, OX1R antag-1 17 and OX1R antag-2 -13.
For O=C(Nc1cc([N+](=O)[O-])c2[nH]c(=O)c3ccccc3c2c1)C(F)(F)F the results were CHO-K1 Ca PAM -16, CHO-K1 Ca antag 0 and CHO-K1 Ca ag 0.
For CC1Cc2ccccc2N1C(=O)c1ccc(N2CCCCC2)c([N+](=O)[O-])c1 (centres undefined) the results were CHO-K1 Ca PAM 26, CHO parental Ca -16, CHO-K1 Ca antag -7, OX1R antag-1 50*, CHO-K1 Ca ag 4 and OX1R antag-2 -13.
For Cc1cc(NN)nc2ccc(Cl)cc12 the results were CHO-K1 Ca PAM 10, CHO parental Ca -10, CHO-K1 Ca antag -17, OX1R antag-1 17, CHO-K1 Ca ag 0 and OX1R antag-2 -9.
`N#CC1=C(N)Oc2cc(O)c(Cl)cc2C1c1cccnc1` (centres undefined) gave CHO-K1 Ca PAM 0, CHO-K1 Ca antag 14 and CHO-K1 Ca ag 8.
For C#CCn1cc(Cl)cc(C(=O)Nc2ccccc2)c1=O the results were CHO-K1 Ca PAM -2, CHO parental Ca -24, CHO-K1 Ca antag -3, OX1R antag-1 0, CHO-K1 Ca ag 2 and OX1R antag-2 -9.
For COc1ccc(-c2ccnc3cc(C(=O)O)nn23)cc1 the results were CHO-K1 Ca PAM 4, CHO parental Ca 6, CHO-K1 Ca antag 1, OX1R antag-1 57*, CHO-K1 Ca ag 0 and OX1R antag-2 -19.
`Cc1ccc(-c2nnc(NC(=O)c3ccco3)s2)cc1` gave CHO-K1 Ca PAM 0, CHO parental Ca -1, CHO-K1 Ca antag -2, OX1R antag-1 23, CHO-K1 Ca ag 2 and OX1R antag-2 -10.
CCOC(=O)C1CCCN(CCC(=O)Nc2cccc(Cl)c2C)C1 (centres undefined) was read as CHO-K1 Ca PAM 5, CHO parental Ca -16, CHO-K1 Ca antag -6, OX1R antag-1 14, CHO-K1 Ca ag 1 and OX1R antag-2 -20.
`c1ccc(Nc2ccccc2Nc2ccccn2)nc1` gave CHO-K1 Ca PAM -3, CHO parental Ca 49*, CHO-K1 Ca antag -13, OX1R antag-1 56*, CHO-K1 Ca ag 1 and OX1R antag-2 50*.
Cn1c(=O)c(C(=O)NNC(=O)c2cccc(Cl)c2)c(O)c2ccccc21 was read as CHO-K1 Ca PAM -5, CHO parental Ca 47*, CHO-K1 Ca antag 7, OX1R antag-1 19, CHO-K1 Ca ag 0 and OX1R antag-2 44*.
CCOC(=O)C1CCCN(C(=O)Cc2ccc(OC)c(OC)c2)CC1 (centres undefined) was read as CHO-K1 Ca PAM -16, CHO-K1 Ca antag 26* and CHO-K1 Ca ag 1.
Cc1onc(-c2c(F)cccc2Cl)c1C(=O)Nc1cc(S(=O)(=O)N2CCCCC2)ccc1O was read as CHO-K1 Ca PAM -19, CHO-K1 Ca antag 26* and CHO-K1 Ca ag 4.
For CC(Nc1ncnc2sccc12)c1ccccc1 (centres undefined) the results were CHO-K1 Ca PAM 6, CHO parental Ca 42*, CHO-K1 Ca antag 23, OX1R antag-1 36, CHO-K1 Ca ag 16* and OX1R antag-2 12.
Cc1ccc(NC(=O)COC(=O)CN2C(=O)C3CCCCC3C2=O)cc1S(=O)(=O)N1CCOCC1 (centres undefined) was read as CHO-K1 Ca PAM 0, CHO parental Ca 4, CHO-K1 Ca antag 4, OX1R antag-1 4, CHO-K1 Ca ag 2 and OX1R antag-2 -31.
Screening Cc1cccn2c(=O)c3cc(C(N)=S)c(=N)n(CCCN4CCOCC4)c3nc12 returned CHO-K1 Ca PAM 24, CHO parental Ca -12, CHO-K1 Ca antag -14, OX1R antag-1 64, CHO-K1 Ca ag 1 and OX1R antag-2 -14.
For Cc1ccc(C2C3=C(CC(C)(C)CC3=O)Nc3n[nH]c(C)c32)cc1 (centres undefined) the results were CHO-K1 Ca PAM -5, CHO parental Ca -28, CHO-K1 Ca antag 25*, OX1R antag-1 21, CHO-K1 Ca ag 0 and OX1R antag-2 -31.
COc1ccc2[nH]c3c(c2c1)CCN1C(=O)C(CC(=O)NC/C=C(\C)CCC=C(C)C)C[C@H](C(=O)N2CCCCC2)[C@@]31C (some centres undefined) was read as CHO parental Ca -42, OX1R antag-1 14 and OX1R antag-2 51*.
Screening COC(=O)c1ccc(N2C(c3cccc(OC)c3)=Cc3ccc(F)cc3C2c2c(C)[nH]c3ccccc23)cc1 (centres undefined) returned CHO-K1 Ca PAM 6, CHO-K1 Ca antag -9 and CHO-K1 Ca ag 0.
`Cc1ccc(C)c(N2CCN(C(=O)c3ccc(CS(=O)(=O)c4ccccc4C)o3)CC2)c1` gave CHO-K1 Ca PAM -8, CHO parental Ca -18, CHO-K1 Ca antag 25*, OX1R antag-1 12, CHO-K1 Ca ag 3 and OX1R antag-2 -23.
For COC(=O)c1ccc(/C=C(\C#N)c2nc3ccccc3s2)cc1 the results were CHO-K1 Ca PAM 9, CHO parental Ca 49*, CHO-K1 Ca antag 6, OX1R antag-1 8, CHO-K1 Ca ag 1 and OX1R antag-2 56*.
Screening O=C(NCc1ccco1)c1ccc([N+](=O)[O-])o1 returned CHO-K1 Ca PAM 15, CHO parental Ca 18, CHO-K1 Ca antag -8, OX1R antag-1 71*, CHO-K1 Ca ag 3 and OX1R antag-2 -8.
`Cc1cc(C)cc(NC(=O)COC(=O)c2cccc(S(=O)(=O)N3CCCCC3)c2)c1` gave CHO-K1 Ca PAM 4, CHO parental Ca -18, CHO-K1 Ca antag -15, OX1R antag-1 10, CHO-K1 Ca ag 0 and OX1R antag-2 -24.
`Nc1cc(S(=O)(=O)C(F)(F)F)ccc1C(=O)O` gave CHO-K1 Ca PAM -6, CHO parental Ca 1, CHO-K1 Ca antag 12, OX1R antag-1 7, CHO-K1 Ca ag 0 and OX1R antag-2 1.
Screening CCOC(=O)/C(=C/C=C1\Sc2cc(OCC)c(OCC)cc2N1CC)C(C)=O returned CHO-K1 Ca PAM -15, CHO parental Ca 85*, CHO-K1 Ca antag 30*, OX1R antag-1 26, CHO-K1 Ca ag 46* and OX1R antag-2 108*.
O=C(Nc1cccc(Cl)c1)c1csc([C@@H]2O[C@H](CO)[C@H](O)[C@H](O)[C@H]2O)n1 was read as CHO-K1 Ca PAM -7, CHO-K1 Ca antag 22 and CHO-K1 Ca ag 0.
`Cc1nc2ccccc2cc1C(=O)N(C)Cc1ccccc1` gave CHO-K1 Ca PAM -3, CHO parental Ca -20, CHO-K1 Ca antag -15, OX1R antag-1 4, CHO-K1 Ca ag 3 and OX1R antag-2 -20.
Cc1nn(C(C)C(=O)NCc2ccco2)c(=O)c2nn(-c3ccccc3)c(C)c12 (centres undefined) was read as CHO-K1 Ca PAM 1, CHO parental Ca -4, CHO-K1 Ca antag -5, OX1R antag-1 2, CHO-K1 Ca ag 5 and OX1R antag-2 1.
